Measurements taken from ChEMBL document CHEMBL4007399, “Discovery and Synthesis of a Phosphoramidate Prodrug of a Pyrrolo[2,1-f][triazin-4-amino] Adenine C-Nucleoside (GS-5734) for the Treatment of Ebola and Emerging Viruses” (J Med Chem, 2017).

Columns and labels:
Plasma [1] = assay: Half life in human plasma at 2 uM by LC/MS/MS analysis; assay type: ADME, cell-free; conditions: 2 µM
Human orthopneumovirus = assay: Antiviral activity against Respiratory syncytial virus A2 infected in human Hep2 cells assessed as reduction of virus-induced cytopathic effect after 4 days by Cell-Titer Glo assay; assay type: functional, cell-based
Hepatitis C virus = assay: Antiviral activity against Hepatitis C virus genotype 1b infected in human HuH7 cells preincubated with cells for 3 days followed by viral infection by luciferase assay; assay type: functional, cell-based, Hepacivirus hominis
Brain [2] = assay: Drug uptake in cynomolgus monkey brain at 10 mg/kg, iv at 168 hrs post dose; assay type: ADME, organism-based, Macaca fascicularis; conditions: in vivo
Homo sapiens [3] = assay: Toxicity in phase-1 acute meningoencephalytis patient at 150 mg, iv qd administered daily for 2 days followed by 225 mg for 14 days; assay type: organism-based; conditions: in vivo
HEp-2 = assay: (§1) Cytotoxicity against human Hep2 cells assessed as reduction in cell viability after 4 to 5 days by Cell-Titer Glo assay; assay type: cell-based; conditions: hep-2
[4] = Drug uptake in cynomolgus monkey epididymis at 10 mg/kg, iv at 4 hrs post dose; assay type: ADME, organism-based, Macaca fascicularis; conditions: in vivo
PBMC [5] = assay: Time at which plasma concentration greater than in vitro EBOV antiviral IC50 in rhesus monkey PBMC assessed as ((2R,3S,4R,5R)-5-(4-aminopyrrolo[1,2-f][1,2,4]triazin-7-yl)-5-cyano-3,4-dihydroxytetrahydrofuran-2-yl)methyl tetrahydrogen triphosphate levels at 10 mg/kg, iv administered as single bolus; assay type: ADME, organism-based, Macaca mulatta; conditions: in vivo
Summary of the method: (§2)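 Rhesus monkeys received a single 10 mg/kg iv slow bolus. The active triphosphate metabolite was measured inside PBMCs over time to build a concentration–time profile. Values are mean ± SD, n = 3 per time point.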

Ebolavirus [6] = assay: Antiviral activity against Ebolavirus Kikwit infected in human HeLa cells assessed as reduction in viral glycoprotein levels preincubated with cells for 2 hrs followed by viral infection measured after 48 hrs by immunostaining based assay; assay type: functional, cell-based
Homo sapiens [7] = assay: Toxicity in iv dosed phase-1 acute meningoencephalytis patient administered as single dose; assay type: organism-based; conditions: in vivo
Plasma [8] = assay: Prodrug conversion in rhesus monkey plasma assessed as (2R,3R,4S,5R)-2-(4-aminopyrrolo[1,2-f][1,2,4]triazin-7-yl)-3,4-dihydroxy-5-(hydroxymethyl)tetrahydrofuran-2-carbonitrile formation at 10 mg/kg, iv administered as single bolus dose; assay type: ADME, organism-based, Macaca mulatta; conditions: in vivo
Summary of the method: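 Rhesus monkeys received a single 10 mg/kg iv slow bolus. Plasma was sampled over time, and the prodrug and the parent nucleoside formed from it were both quantified to give a concentration–time profile. Values are mean ± SD, n = 3 per time point.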

Brain [9] = assay: Drug uptake in cynomolgus monkey brain at 10 mg/kg, iv at 4 hrs post dose; assay type: ADME, organism-based, Macaca fascicularis; conditions: in vivo
[10] = Lipophilicity, log D of the compound after 30 mins by HPLC/UV method; assay type: physicochemical
Ebolavirus [11] = assay: Antiviral activity against GFP-fused Ebolavirus infected in TERT-immortalized HMVEC assessed as reduction in viral replication preincubated with cells followed by viral infection measured after 3 to 4 days by fluorescence assay; assay type: functional
Ebolavirus [12] = assay: Antiviral activity against Ebolavirus infected in rhesus monkey assessed as viral RNA copies at 10 mg/kg, iv administered daily administered daily starting from day 3 post infection measured on day 5 and 7 (reference value: 10^9 copies/ml); assay type: functional
PBMC [13] = assay: Drug metabolism in rhesus monkey PBMC assessed as ((2R,3S,4R,5R)-5-(4-aminopyrrolo[1,2-f][1,2,4]triazin-7-yl)-5-cyano-3,4-dihydroxytetrahydrofuran-2-yl)methyl tetrahydrogen triphosphate levels at 10 mg/kg, iv administered as single bolus dose up to 2 hrs; assay type: ADME, organism-based, Macaca mulatta; conditions: in vivo; summary of the method: as §2
Ebolavirus [14] = assay: Antiviral activity against Ebolavirus Kikwit infected in human macrophages preincubated with cells for 2 hrs followed by viral infection measured after 48 hrs; assay type: functional
Ebolavirus [15] = assay: Antiviral activity against Ebolavirus infected in rhesus monkey assessed as survival rate at 3 mg/kg, iv qd administered continuously starting from day 3 post infection for 12 days measured on day 28 (reference value: 33%); assay type: functional; conditions: Orthoebolavirus, in Macaca mulatta
Plasma [16] = assay: Drug uptake in cynomolgus monkey plasma at 10 mg/kg, iv at 4 hrs post dose; assay type: ADME, organism-based, Macaca fascicularis; conditions: in vivo
MT4 = assay: (§3) Cytotoxicity against human MT4 cells assessed as reduction in cell viability after 4 to 5 days by Cell-Titer Glo assay; assay type: cell-based; conditions: mt4
[17] = Drug metabolism in cynomolgus monkey testes at 10 mg/kg, iv after 168 hrs post dose; assay type: ADME, organism-based, Macaca fascicularis, Testis; conditions: in vivo
Ebolavirus [18] = assay: Antiviral activity against Ebolavirus infected in rhesus monkey assessed as survival rate at 10 mg/kg, iv administered daily starting from day 3 post infection for 12 days relative to control; assay type: functional; conditions: Orthoebolavirus, in Macaca mulatta
[19] = Drug uptake in cynomolgus monkey testes at 10 mg/kg, iv at 4 hrs post dose; assay type: ADME, organism-based, Macaca fascicularis, Testis; conditions: in vivo
Macrophage = assay: Drug level in human macrophages treated with (2S)-2-ethylbutyl 2-((((2R,3S,4R,5R)-5-(4-aminopyrrolo[1,2-f][1,2,4]triazin-7-yl)-5-cyano-3,4-dihydroxytetrahydrofuran-2-yl)methoxy)(phenoxy)phosphorylamino)propanoate at 1 uM after 2 to 72 hrs; assay type: ADME, cell-based
[20] = Inhibition of recombinant human DNA polymerase gamma assessed as single nucleotide incorporation rate after 5 to 90 mins in presence of [32P]-D19/D36 as primer/template by PAGE based phosphorimaging assay; design: scale not given: the % may be the effect or the level left
[21] = Inhibition of Hepatitis C virus genotype 1b NS5B RNA-dependent-RNA polymerase preincubated for 5 mins followed by [alpha-33P]GTP addition measured after 90 mins by phosphorimaging assay; design: species or system Hepatitis C virus subtype 1b
[22] = molecular target: T1, DNA polymerase alpha catalytic subunit (Homo sapiens, UniProt P09884); assay: Inhibition of recombinant human DNA polymerase alpha preincubated with enzyme followed by addition of dATP/dGTP/TTP as substrate in presence of […] by phosphorimaging assay
T1 sequence (P09884 whole entry): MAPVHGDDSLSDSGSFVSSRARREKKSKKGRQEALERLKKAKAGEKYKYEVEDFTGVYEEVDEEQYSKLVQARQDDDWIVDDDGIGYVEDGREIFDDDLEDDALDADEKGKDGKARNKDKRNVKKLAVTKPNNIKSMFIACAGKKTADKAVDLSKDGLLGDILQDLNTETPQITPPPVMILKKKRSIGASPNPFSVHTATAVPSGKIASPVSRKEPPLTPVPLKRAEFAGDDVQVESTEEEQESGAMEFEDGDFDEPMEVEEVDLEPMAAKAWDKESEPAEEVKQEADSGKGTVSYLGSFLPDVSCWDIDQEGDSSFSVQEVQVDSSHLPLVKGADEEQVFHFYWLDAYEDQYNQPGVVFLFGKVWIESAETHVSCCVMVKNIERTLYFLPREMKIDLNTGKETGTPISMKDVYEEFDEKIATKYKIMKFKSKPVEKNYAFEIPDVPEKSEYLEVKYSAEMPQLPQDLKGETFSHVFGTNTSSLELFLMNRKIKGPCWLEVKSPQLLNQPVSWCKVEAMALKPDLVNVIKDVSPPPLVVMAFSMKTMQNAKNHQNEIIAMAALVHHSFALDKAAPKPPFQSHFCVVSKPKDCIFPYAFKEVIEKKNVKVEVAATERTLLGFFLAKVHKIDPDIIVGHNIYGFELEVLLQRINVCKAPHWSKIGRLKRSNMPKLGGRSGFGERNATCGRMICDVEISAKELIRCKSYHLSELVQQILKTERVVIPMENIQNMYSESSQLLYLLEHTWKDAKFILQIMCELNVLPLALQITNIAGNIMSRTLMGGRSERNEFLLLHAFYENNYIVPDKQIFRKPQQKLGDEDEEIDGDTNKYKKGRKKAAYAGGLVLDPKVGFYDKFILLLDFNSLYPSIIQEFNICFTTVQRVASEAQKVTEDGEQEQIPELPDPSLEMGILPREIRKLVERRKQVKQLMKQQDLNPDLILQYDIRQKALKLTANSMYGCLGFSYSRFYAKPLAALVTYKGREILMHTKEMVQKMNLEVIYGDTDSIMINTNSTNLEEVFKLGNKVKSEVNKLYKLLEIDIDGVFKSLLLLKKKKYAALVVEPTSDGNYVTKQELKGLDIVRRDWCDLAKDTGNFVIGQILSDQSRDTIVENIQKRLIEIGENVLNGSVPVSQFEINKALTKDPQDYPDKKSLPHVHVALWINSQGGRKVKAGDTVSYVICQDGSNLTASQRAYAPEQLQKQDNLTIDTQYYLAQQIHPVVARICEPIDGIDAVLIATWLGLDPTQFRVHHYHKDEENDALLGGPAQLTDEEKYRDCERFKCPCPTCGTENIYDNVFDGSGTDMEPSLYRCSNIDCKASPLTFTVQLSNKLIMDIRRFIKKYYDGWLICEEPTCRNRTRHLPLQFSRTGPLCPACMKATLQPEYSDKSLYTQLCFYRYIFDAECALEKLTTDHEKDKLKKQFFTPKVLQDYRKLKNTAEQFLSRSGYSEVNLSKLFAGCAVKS

[23] = Inhibition of Respiratory syncytial virus A2 RNA-dependent-RNA polymerase assessed as reduction in RNP transcriptional activity after 90 mins in presence of [gamma-32P]ATP by agarose gel based phosphorimaging assay; design: species or system Human respiratory syncytial virus A2
[24] = molecular target: T2, DNA-directed RNA polymerase, mitochondrial (Homo sapiens, UniProt O00411); assay: Inhibition of human mitochondrial RNA polymerase after 30 mins in presence of [33P]GTP
[25] = molecular target: T2, DNA-directed RNA polymerase, mitochondrial; assay: Inhibition of human mitochondrial RNA polymerase assessed as single nucleotide incorporation rate in presence of 5'-[32P]-R12/D18 as primer/template by PAGE based phosphorimaging assay; design: scale not given: the % may be the effect or the level left
[26] = Drug level in TERT-immortalized HMVEC treated with (2S)-2-ethylbutyl 2-((((2R,3S,4R,5R)-5-(4-aminopyrrolo[1,2-f][1,2,4]triazin-7-yl)-5-cyano-3,4-dihydroxytetrahydrofuran-2-yl)methoxy)(phenoxy)phosphorylamino)propanoate at 1 uM after 2 to 72 hrs; assay type: ADME, cell-based; conditions: human
[27] = Drug level in human HeLa cells treated with (2S)-2-ethylbutyl 2-((((2R,3S,4R,5R)-5-(4-aminopyrrolo[1,2-f][1,2,4]triazin-7-yl)-5-cyano-3,4-dihydroxytetrahydrofuran-2-yl)methoxy)(phenoxy)phosphorylamino)propanoate at 1 uM after 2 to 72 hrs; assay type: ADME, cell-based
PBMC [28] = assay: Drug level in rhesus monkey PBMC treated with (S)-2-Ethylbutyl 2-(((S)-(((2R,3S,4R,5R)-5-(4-Aminopyrrolo-[2,1-f][1,2,4]triazin-7-yl)-5-cyano-3,4-dihydroxytetrahydrofuran-2-yl)methoxy)(phenoxy)phosphoryl)amino)propanoate at 10 mg/kg, iv administered as single bolus dose up to 2 hrs; assay type: ADME, organism-based, Macaca mulatta; conditions: in vivo
[29] = Inhibition of recombinant human DNA polymerase gamma preincubated with enzyme followed by addition of dATP/dGTP/TTP as substrate in presence of […] by phosphorimaging assay
[30] = Inhibition of RNA polymerase 2 in human HeLa cells preincubated for 5 mins with […] as substrate followed by addition of cell extract measured after 1 hr by SDS-PAGE method
DNA polymerase beta = DNA polymerase beta (Homo sapiens, UniProt P06746); assay: Inhibition of recombinant human DNA polymerase beta preincubated with enzyme followed by addition of dATP/dGTP/TTP as substrate in presence of […] by phosphorimaging assay
Huh-7 = assay: Cytotoxicity against human HuH7 cells assessed as reduction in cell viability after 3 days by calcein-AM dye based fluorescence assay; conditions: huh-7, 72 h, 72 h
[31] = as §1; assay type: cell-based, HEp-2; conditions: HEp-2 cells
[32] = as §3; assay type: cell-based; conditions: MT4 cells

T2 sequence (O00411 whole entry): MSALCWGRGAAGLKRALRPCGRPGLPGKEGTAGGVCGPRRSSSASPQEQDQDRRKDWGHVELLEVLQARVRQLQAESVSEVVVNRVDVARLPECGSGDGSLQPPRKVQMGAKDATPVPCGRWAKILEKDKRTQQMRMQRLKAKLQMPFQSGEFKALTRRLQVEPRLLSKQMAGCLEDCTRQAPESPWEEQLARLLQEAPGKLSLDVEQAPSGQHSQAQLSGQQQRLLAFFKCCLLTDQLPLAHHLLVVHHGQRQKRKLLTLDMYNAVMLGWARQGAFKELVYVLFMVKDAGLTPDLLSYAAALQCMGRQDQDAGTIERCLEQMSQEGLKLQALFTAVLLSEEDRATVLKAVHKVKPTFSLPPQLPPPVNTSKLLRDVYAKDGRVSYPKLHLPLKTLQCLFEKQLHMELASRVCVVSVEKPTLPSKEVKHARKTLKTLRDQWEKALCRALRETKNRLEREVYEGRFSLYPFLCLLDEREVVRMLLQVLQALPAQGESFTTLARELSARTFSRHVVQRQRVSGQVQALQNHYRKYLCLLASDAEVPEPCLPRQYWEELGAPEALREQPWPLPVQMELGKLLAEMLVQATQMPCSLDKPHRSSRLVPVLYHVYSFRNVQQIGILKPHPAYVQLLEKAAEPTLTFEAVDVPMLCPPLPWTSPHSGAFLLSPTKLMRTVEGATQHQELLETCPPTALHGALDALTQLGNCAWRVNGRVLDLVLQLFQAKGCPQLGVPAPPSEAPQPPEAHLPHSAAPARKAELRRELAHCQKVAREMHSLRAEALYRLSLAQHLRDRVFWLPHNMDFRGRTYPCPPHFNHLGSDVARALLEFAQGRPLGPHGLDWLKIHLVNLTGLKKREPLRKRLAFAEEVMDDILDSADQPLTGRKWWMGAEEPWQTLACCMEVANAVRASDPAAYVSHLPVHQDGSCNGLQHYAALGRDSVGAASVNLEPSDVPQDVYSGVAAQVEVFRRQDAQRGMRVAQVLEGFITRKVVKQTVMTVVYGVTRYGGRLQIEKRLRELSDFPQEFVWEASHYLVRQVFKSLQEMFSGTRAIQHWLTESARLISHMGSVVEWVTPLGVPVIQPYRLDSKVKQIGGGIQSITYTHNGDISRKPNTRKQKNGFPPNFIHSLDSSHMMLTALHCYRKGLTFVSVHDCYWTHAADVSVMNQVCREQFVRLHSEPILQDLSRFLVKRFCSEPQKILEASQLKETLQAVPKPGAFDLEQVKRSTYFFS

CCC(CC)COC(=O)[C@H](C)N[P@](=O)(OC[C@H]1O[C@@](C#N)(c2ccc3c(N)ncnn23)[C@H](O)[C@@H]1O)Oc1ccccc1
t1/2 (Plasma [1]): 1.15 h | EC50 (Human orthopneumovirus): 15 nM | EC50 (Hepatitis C virus): 57 nM | Drug uptake (Brain [2]): Active | Activity (Homo sapiens [3]): Non-Toxic | CC50 (HEp-2): 6100 nM | Drug uptake [4]: Active | Time (PBMC [5]): 24 h | EC50 (Ebolavirus [6]; hela): 100 nM | Activity (Homo sapiens [7]): Non-Toxic | Drug metabolism (Plasma [8]): Metabolite_Detected | Drug uptake (Brain [9]): Not Active | logD ([10]; 0.5 h): 2.1 | EC50 (Ebolavirus [11]): 53 nM | Activity (Ebolavirus [12]): <80000 mL⁻¹ | Drug metabolism (PBMC [13]): Metabolite_Detected | EC50 (Ebolavirus [14]): 86 nM | survival at 3 mg/kg (Ebolavirus [15]): 66% | Drug uptake (Plasma [16]): Active | CC50 (MT4): 1700 nM | Drug uptake [17]: Metabolite_Detected | survival at 10 mg/kg (Ebolavirus [18]): 100% | Drug uptake [19]: Active

N#C[C@@]1(c2ccc3c(N)ncnn23)O[C@H](COP(=O)(O)OP(=O)(O)OP(=O)(O)O)[C@@H](O)[C@H]1O [RDV-TP]
Drug metabolism (Macrophage): Metabolite_Detected | Activity [20]: 0% | IC50 [21]: 5000 nM | IC50 [22]: > 200000 nM | IC50 [23]: 1100 nM | IC50 [24]: > 200000 nM | Activity [25]: 6% | Drug metabolism [26]: Metabolite_Detected | Drug metabolism [27]: Metabolite_Detected | Drug metabolism (PBMC [28]): Metabolite_Detected | IC50 [29]: > 200000 nM | IC50 [30]: > 200000 nM | IC50 (DNA polymerase beta): > 200000 nM

CCC(CC)COC(=O)[C@H](C)N[P@](=O)(OC[C@H]1O[C@@](C#N)(c2ccc3c(N)ncnn23)[C@H](O)[C@@H]1O)Oc1ccccc1 (mixture of isomers)
t1/2 (Plasma [1]): 3.25 h | EC50 (Human orthopneumovirus; human respiratory syncytial virus, A2, HEp-2, 96 h): 27 nM | EC50 (Hepatitis C virus): 23 nM | CC50 (Huh-7): 17000 nM | CC50 [31]: 9200 nM | EC50 (Ebolavirus [6]; Orthoebolavirus, Kikwit, HeLa): 170 nM | logD at 0.5 h [10]: 2.1 | EC50 (Ebolavirus [11]): 120 nM | EC50 (Ebolavirus [14]; Orthoebolavirus, Kikwit): 100 nM | CC50 [32]: 2000 nM
